# Assay results published in ChEMBL document CHEMBL1141025, “Replacing alkyl sulfonamide with aromatic sulfonamide in sulfonamide-type RXR agonists favors switch towards antagonist activity” (Bioorg Med Chem Lett, 2009).
# Activity calls are given as the source filed them. The rule behind the calls is not given here.
# Tests used:
# [1] = target: T1, Retinoic acid receptor RXR-alpha (Homo sapiens, UniProt P19793); test: Antagonist activity at RXRalpha expressed in african green monkey COS1 cells assessed as inhibition of LGD-1069-induced agonist activity; assay type: functional, cell-based, COS-1
# T1 sequence (P19793 whole entry): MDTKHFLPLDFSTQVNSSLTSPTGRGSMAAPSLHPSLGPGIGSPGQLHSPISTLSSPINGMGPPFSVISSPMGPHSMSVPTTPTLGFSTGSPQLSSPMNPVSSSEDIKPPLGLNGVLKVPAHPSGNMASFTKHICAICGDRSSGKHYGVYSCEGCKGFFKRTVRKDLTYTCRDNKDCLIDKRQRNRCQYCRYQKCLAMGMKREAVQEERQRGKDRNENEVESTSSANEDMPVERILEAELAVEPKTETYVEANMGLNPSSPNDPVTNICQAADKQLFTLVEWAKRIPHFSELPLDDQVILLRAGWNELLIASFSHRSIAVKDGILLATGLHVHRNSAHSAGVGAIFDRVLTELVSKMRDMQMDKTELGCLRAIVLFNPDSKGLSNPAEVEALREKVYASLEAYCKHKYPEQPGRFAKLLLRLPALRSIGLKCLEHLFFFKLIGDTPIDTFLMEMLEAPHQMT
# [2] = target: T2, Retinoic acid receptor RXR-beta (Homo sapiens, UniProt P28702); test: Antagonist activity at RXRbeta expressed in african green monkey COS1 cells assessed as inhibition of LGD-1069-induced agonist activity; assay type: functional, cell-based, COS-1
# T2 sequence (P28702 whole entry): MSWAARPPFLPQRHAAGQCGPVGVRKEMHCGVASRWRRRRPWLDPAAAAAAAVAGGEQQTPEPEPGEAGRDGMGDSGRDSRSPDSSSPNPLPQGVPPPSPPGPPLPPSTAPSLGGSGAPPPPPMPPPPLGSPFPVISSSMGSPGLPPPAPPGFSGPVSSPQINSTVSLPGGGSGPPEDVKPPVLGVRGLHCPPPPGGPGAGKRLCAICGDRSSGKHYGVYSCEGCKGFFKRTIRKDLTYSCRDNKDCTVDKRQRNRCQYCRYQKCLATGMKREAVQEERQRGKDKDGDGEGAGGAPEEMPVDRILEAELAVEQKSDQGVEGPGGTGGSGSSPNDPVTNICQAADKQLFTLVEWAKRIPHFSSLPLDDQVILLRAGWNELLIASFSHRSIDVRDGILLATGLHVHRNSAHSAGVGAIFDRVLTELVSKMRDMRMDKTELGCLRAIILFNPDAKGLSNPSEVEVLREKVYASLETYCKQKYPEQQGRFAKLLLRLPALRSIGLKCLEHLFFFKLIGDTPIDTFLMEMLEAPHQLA
# Method in brief: (§1)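 Luciferase reporter gene assay in COS-1 cells measuring inhibition of LGD1069-driven activity. IC50 is taken from full dose–response curves spanning 10^-7 to 10^-5 M.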
# [3] = target: T3, Retinoic acid receptor RXR-gamma (Homo sapiens, UniProt P48443); test: Antagonist activity at RXRgamma expressed in african green monkey COS1 cells assessed as inhibition of LGD-1069-induced agonist activity; assay type: functional, cell-based, COS-1; method in brief: as §1
# T3 sequence (P48443 whole entry): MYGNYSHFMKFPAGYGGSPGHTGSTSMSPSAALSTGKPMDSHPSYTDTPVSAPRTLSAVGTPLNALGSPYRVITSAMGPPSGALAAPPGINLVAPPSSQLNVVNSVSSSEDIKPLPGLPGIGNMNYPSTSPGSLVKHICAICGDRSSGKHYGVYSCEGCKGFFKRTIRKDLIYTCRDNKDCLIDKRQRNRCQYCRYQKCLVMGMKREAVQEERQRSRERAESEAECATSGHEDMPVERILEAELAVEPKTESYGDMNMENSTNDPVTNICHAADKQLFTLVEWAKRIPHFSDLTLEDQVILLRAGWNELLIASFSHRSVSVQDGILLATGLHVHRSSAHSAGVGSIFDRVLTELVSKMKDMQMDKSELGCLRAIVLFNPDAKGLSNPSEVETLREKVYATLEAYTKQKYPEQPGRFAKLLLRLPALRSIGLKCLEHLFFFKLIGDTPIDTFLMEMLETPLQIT
# [4] = target: T4, Retinoic acid receptor RXR-alpha (Homo sapiens) (UniProt P19793); test: Agonist activity at RXRalpha expressed in african green monkey COS1 cells by luciferase reporter gene assay relative to LGD1069; assay type: functional, cell-based; details: COS-1
# T4 sequence (whole entry): T1 sequence (P19793 whole entry)
# Method in brief: (§2)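 Luciferase reporter gene assay in COS-1 cells. Each subtype's activity is expressed relative to 1 μM LGD1069, an RXR pan-agonist, used as the reference.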
# [5] = target: T5, Retinoic acid receptor RXR-beta (Homo sapiens) (UniProt P28702); test: Agonist activity at RXRbeta expressed in african green monkey COS1 cells by luciferase reporter gene assay relative to LGD1069; assay type: functional, cell-based; details: COS-1; method in brief: as §2
# T5 sequence (whole entry): T2 sequence (P28702 whole entry)
# [6] = target: T6, Retinoic acid receptor RXR-gamma (Homo sapiens) (UniProt P48443); test: Agonist activity at RXRgamma expressed in african green monkey COS1 cells by luciferase reporter gene assay relative to LGD1069; assay type: functional, cell-based; details: COS-1; method in brief: as §2
# T6 sequence (whole entry): T3 sequence (P48443 whole entry)
IC50 [1],IC50 [2],IC50 [3],Activity [4],Activity [5],Activity [6],SMILES
–,0.044 µM,0.38 µM,–,–,–,CN1c2ccc([N+](=O)[O-])cc2N=C(c2ccc(C(=O)O)cc2)c2cc3c(cc21)C(C)(C)CCC3(C)C
2.7 µM,3.9 µM,6.6 µM,inactive,inactive,inactive,COc1ccc(S(=O)(=O)N(c2ccc3c(c2)C(C)(C)CCC3(C)C)c2ccc(C(=O)O)cn2)cc1

# Continued, compound first:
SMILES,IC50 [1],IC50 [2],IC50 [3],Activity [4],Activity [5],Activity [6]
CCCCS(=O)(=O)N(c1ccc2c(c1)C(C)(C)CCC2(C)C)c1ccc(C(=O)O)cn1,> 10 µM,> 10 µM,> 10 µM,–,–,–
CC1(C)CCC(C)(C)c2cc(N(c3ccc(C(=O)O)cn3)S(=O)(=O)c3ccc([N+](=O)[O-])cc3)ccc21,> 10 µM,> 10 µM,> 10 µM,inactive,inactive,inactive
CC1(C)CCC(C)(C)c2cc(N(c3ccc(C(=O)O)cn3)S(=O)(=O)c3ccc(C(F)(F)F)cc3)ccc21,3.2 µM,0.75 µM,2.7 µM,inactive,inactive,inactive
CC1(C)CCC(C)(C)c2cc(N(c3ccc(C(=O)O)cn3)S(=O)(=O)c3ccccc3)ccc21,> 10 µM,> 10 µM,> 10 µM,inactive,inactive,inactive
CC1(C)CCC(C)(C)c2cc(N(c3ccc(C(=O)O)cn3)S(=O)(=O)c3ccc(Cl)cc3)ccc21,4.1 µM,0.87 µM,4.5 µM,inactive,inactive,inactive
Cc1ccc(S(=O)(=O)N(c2ccc3c(c2)C(C)(C)CCC3(C)C)c2ccc(C(=O)O)cn2)cc1,5.2 µM,3 µM,3.8 µM,inactive,inactive,inactive
